Measured values reported in ChEMBL document CHEMBL4257484, “Membrane-active antimicrobial poly(amino-modified alkyl) β-cyclodextrins synthesized via click reactions” (Medchemcomm, 2018).
Converted amounts (≈) assume the structure as drawn.

Assays:
[1] = Lipophilicity, log P of the compound; assay type: physicochemical; conditions: octanol/water
Staphylococcus aureus [2] = test: Antibacterial activity against methicillin-sensitive Staphylococcus aureus FDA 209P after 20 hrs by liquid microdilution method; assay type: functional
Method in brief: (§1)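 Two-fold serial dilutions of compound in Mueller–Hinton broth, inoculated with 1 × 10^4 cells and cultured at 37 °C for 20 h in microtiter wells.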

Bacillus subtilis = test: Antibacterial activity against drug-sensitive Bacillus subtilis 168 after 20 hrs by liquid microdilution method; assay type: functional; conditions: subsp. subtilis str. 168, 20 h; method in brief: as §1
Escherichia coli = test: Antibacterial activity against drug-sensitive Escherichia coli K-12 W3110 after 20 hrs by liquid microdilution method; assay type: functional; conditions: K-12 substr. W3110, 20 h; method in brief: as §1
Salmonella typhimurium = test: Antibacterial activity against drug-sensitive Salmonella typhimurium LT2 after 20 hrs by liquid microdilution method; assay type: functional, Salmonella enterica subsp. enterica serovar Typhimurium; conditions: Salmonella enterica, LT2, 20 h; method in brief: as §1
Pseudomonas aeruginosa = test: Antibacterial activity against drug-sensitive Pseudomonas aeruginosa PAO1 after 20 hrs by liquid microdilution method; assay type: functional; conditions: PAO1, 20 h; method in brief: as §1
[3] = Hemolytic activity in rabbit RBC at 50 uM after 20 mins relative to control; assay type: ADME, cell-based, Oryctolagus cuniculus, Erythrocyte; conditions: rabbit red blood cells (erythrocytes), read-out: Activity
Method in brief: (§2)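 Rabbit erythrocytes suspended in 150 mM NaCl/10 mM Hepes-NaOH, pH 7.4, at 0.5% hematocrit (final) and incubated with compound at 37 °C. The table footnote gives 20 min; the methods section gives 30 min. Hemolysis was read as absorbance at 540 nm, with 50 µM lysolecithin defining 100% hemolysis.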

[4] = Hemolytic activity in rabbit RBC at 20 uM after 20 mins relative to control; assay type: ADME, cell-based, Oryctolagus cuniculus, Erythrocyte; conditions: rabbit red blood cells (erythrocytes), read-out: Activity; method in brief: as §2
[5] = Hemolytic activity in rabbit RBC at 10 uM after 20 mins relative to control; assay type: ADME, cell-based, Oryctolagus cuniculus, Erythrocyte; conditions: rabbit red blood cells (erythrocytes), read-out: Activity; method in brief: as §2
[6] = Hemolytic activity in rabbit RBC at 5 uM after 20 mins relative to control; assay type: ADME, cell-based, Oryctolagus cuniculus, Erythrocyte; conditions: rabbit red blood cells (erythrocytes), read-out: Activity; method in brief: as §2
[7] = Hemolytic activity in rabbit RBC at 2 uM after 20 mins relative to control; assay type: ADME, cell-based, Oryctolagus cuniculus, Erythrocyte; conditions: rabbit red blood cells (erythrocytes), read-out: Activity; method in brief: as §2
[8] = Hemolytic activity in rabbit RBC at 1 uM after 20 mins relative to control; assay type: ADME, cell-based, Oryctolagus cuniculus, Erythrocyte; conditions: rabbit red blood cells (erythrocytes), read-out: Activity; method in brief: as §2
Staphylococcus aureus [9] = test: Antibacterial activity against methicillin-resistant Staphylococcus aureus MS29202 after 18 to 20 hrs by agar dilution method; assay type: functional
Method in brief: (§3)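 Agar dilution per CLSI. Overnight broth cultures were diluted 100-fold, and one loopful (about 10^5 to 10^4 CFU) was spotted onto agar plates containing the CD. Growth was scored after 18–20 h at 37 °C. MIC values are in µM.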

Streptococcus agalactiae = test: Antibacterial activity against drug-resistant Streptococcus agalactiae B1 after 18 to 20 hrs by agar dilution method; assay type: functional; method in brief: as §3
Enterococcus faecium = test: Antibacterial activity against drug-resistant Enterococcus faecium MS29120 after 18 to 20 hrs by agar dilution method; assay type: functional; method in brief: as §3
Enterococcus faecalis [10] = test: Antibacterial activity against drug-resistant Enterococcus faecalis MS29030 after 18 to 20 hrs by agar dilution method; assay type: functional; method in brief: as §3
Enterococcus faecalis [11] = test: Antibacterial activity against vancomycin-resistant Enterococcus faecalis MS29016 after 18 to 20 hrs by agar dilution method; assay type: functional; method in brief: as §3

CC(C)CCCNCc1cn(C[C@H]2O[C@@H]3O[C@H]4[C@H](O)[C@@H](O)[C@@H](O[C@H]5[C@H](O)[C@@H](O)[C@@H](O[C@H]6[C@H](O)[C@@H](O)[C@@H](O[C@H]7[C@H](O)[C@@H](O)[C@@H](O[C@H]8[C@H](O)[C@@H](O)[C@@H](O[C@H]9[C@H](O)[C@@H](O)[C@@H](O[C@H]2[C@H](O)[C@H]3O)O[C@@H]9Cn2cc(CNCCCC(C)C)nn2)O[C@@H]8Cn2cc(CNCCCC(C)C)nn2)O[C@@H]7Cn2cc(CNCCCC(C)C)nn2)O[C@@H]6Cn2cc(CNCCCC(C)C)nn2)O[C@@H]5Cn2cc(CNCCCC(C)C)nn2)O[C@@H]4Cn2cc(CNCCCC(C)C)nn2)nn1
logP [1]: -0.15
MIC (Staphylococcus aureus [2]): 3 to 10 µM (≈ 6.85 to 22.8 µg/mL)
MIC (Bacillus subtilis): 3 µM (≈ 6.85 µg/mL)
MIC (Escherichia coli): 10 µM (≈ 22.8 µg/mL)
MIC (Salmonella typhimurium): 10 µM (≈ 22.8 µg/mL)
MIC (Pseudomonas aeruginosa): 5 µM (≈ 11.4 µg/mL)
hemolysis at 20 min, 50 µM [3]: 56%
hemolysis at 20 min, 20 µM [4]: 23%
hemolysis at 20 min, 10 µM [5]: 15%
hemolysis at 20 min, 5 µM [6]: 7%
hemolysis at 20 min, 2 µM [7]: 5%
hemolysis at 20 min, 1 µM [8]: 5%
MIC (Staphylococcus aureus [9]): 21 µM (≈ 48 µg/mL)
MIC (Streptococcus agalactiae): 5 µM (≈ 11.4 µg/mL)
MIC (Enterococcus faecium): 10 µM (≈ 22.8 µg/mL)
MIC (Enterococcus faecalis [10]): > 42 µM
MIC (Enterococcus faecalis [11]): 42 µM (≈ 96 µg/mL)

CCCC(C)CCNCc1cn(C[C@H]2O[C@@H]3O[C@H]4[C@H](O)[C@@H](O)[C@@H](O[C@H]5[C@H](O)[C@@H](O)[C@@H](O[C@H]6[C@H](O)[C@@H](O)[C@@H](O[C@H]7[C@H](O)[C@@H](O)[C@@H](O[C@H]8[C@H](O)[C@@H](O)[C@@H](O[C@H]9[C@H](O)[C@@H](O)[C@@H](O[C@H]2[C@H](O)[C@H]3O)O[C@@H]9Cn2cc(CNCCC(C)CCC)nn2)O[C@@H]8Cn2cc(CNCCC(C)CCC)nn2)O[C@@H]7Cn2cc(CNCCC(C)CCC)nn2)O[C@@H]6Cn2cc(CNCCC(C)CCC)nn2)O[C@@H]5Cn2cc(CNCCC(C)CCC)nn2)O[C@@H]4Cn2cc(CNCCC(C)CCC)nn2)nn1 (stereo partly specified)
logP [1]: 0.27
MIC (Staphylococcus aureus [2]): 3 to 20 µM (≈ 7.15 to 47.7 µg/mL)
MIC (Bacillus subtilis): 10 µM (≈ 23.8 µg/mL)
MIC (Escherichia coli): 5 µM (≈ 11.9 µg/mL)
MIC (Salmonella typhimurium): 10 µM (≈ 23.8 µg/mL)
MIC (Pseudomonas aeruginosa): 10 µM (≈ 23.8 µg/mL)
hemolysis at 20 min, 50 µM [3]: 119%
hemolysis at 20 min, 20 µM [4]: 108%
hemolysis at 20 min, 10 µM [5]: 99%
hemolysis at 20 min, 5 µM [6]: 73%
hemolysis at 20 min, 2 µM [7]: 30%
hemolysis at 20 min, 1 µM [8]: 10%
MIC (Staphylococcus aureus [9]): 40 µM (≈ 95.3 µg/mL)
MIC (Streptococcus agalactiae): 20 µM (≈ 47.7 µg/mL)
MIC (Enterococcus faecium): 20 µM (≈ 47.7 µg/mL)
MIC (Enterococcus faecalis [10]): > 40 µM
MIC (Enterococcus faecalis [11]): 40 µM (≈ 95.3 µg/mL)

CCC(CC)CNCc1cn(C[C@H]2O[C@@H]3O[C@H]4[C@H](O)[C@@H](O)[C@@H](O[C@H]5[C@H](O)[C@@H](O)[C@@H](O[C@H]6[C@H](O)[C@@H](O)[C@@H](O[C@H]7[C@H](O)[C@@H](O)[C@@H](O[C@H]8[C@H](O)[C@@H](O)[C@@H](O[C@H]9[C@H](O)[C@@H](O)[C@@H](O[C@H]2[C@H](O)[C@H]3O)O[C@@H]9Cn2cc(CNCC(CC)CC)nn2)O[C@@H]8Cn2cc(CNCC(CC)CC)nn2)O[C@@H]7Cn2cc(CNCC(CC)CC)nn2)O[C@@H]6Cn2cc(CNCC(CC)CC)nn2)O[C@@H]5Cn2cc(CNCC(CC)CC)nn2)O[C@@H]4Cn2cc(CNCC(CC)CC)nn2)nn1
logP [1]: -0.08
MIC (Staphylococcus aureus [2]): 3 to 5 µM (≈ 6.85 to 11.4 µg/mL)
MIC (Bacillus subtilis): 3 µM (≈ 6.85 µg/mL)
MIC (Escherichia coli): 10 µM (≈ 22.8 µg/mL)
MIC (Salmonella typhimurium): 42 µM (≈ 96 µg/mL)
MIC (Pseudomonas aeruginosa): 42 µM (≈ 96 µg/mL)
hemolysis at 20 min, 50 µM [3]: 12%
hemolysis at 20 min, 20 µM [4]: 8%
hemolysis at 20 min, 10 µM [5]: 8%
hemolysis at 20 min, 5 µM [6]: 3%
hemolysis at 20 min, 2 µM [7]: 1%
hemolysis at 20 min, 1 µM [8]: 5%
MIC (Staphylococcus aureus [9]): 21 µM (≈ 48 µg/mL)
MIC (Streptococcus agalactiae): 3 µM (≈ 6.85 µg/mL)
MIC (Enterococcus faecium): 10 µM (≈ 22.8 µg/mL)
MIC (Enterococcus faecalis [10]): > 42 µM
MIC (Enterococcus faecalis [11]): 21 µM (≈ 48 µg/mL)
